Source: ChEMBL document CHEMBL5303300, “EUbOPEN Chemogenomics Library - Multiplex” (2023)
Where “and” joins values, the source holds several entries; their conditions need not be identical. Equal values may be shown once.

How the values were obtained:
Fibroblast = test: Multiplex assay against human fibroblast; format: toxicity, cell-based; conditions: number of replicates 2
Summary of the method: (§1)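 With compound added, live cells were imaged on a CQ1 microscope at 37°C and 5% CO2; staining with Hoechst33342, BioTracker Green Microtubule Cytoskeleton Dye, MitoTracker Red and Annexin V Alexa Fluor 680 had been done at seeding. The CellPathfinder machine-learning gating scheme split cells into Hoechst high-intensity objects or normal cells, normal cells into healthy, pyknosed or fragmented nuclei, and pyknosed cells into mitotic or apoptotic. The tubulin, mitochondrial-mass and membrane-permeability phenotypes are per cents of healthy-nucleus cells.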

HEK-293T = test: Multiplex assay against HEK293T; format: toxicity, cell-based; conditions: human, number of replicates 2; summary of the method: as §1
[1] = 12 h, 1 µM, compound concentration 1 uM
[2] = 12 h, 10 µM, compound concentration 10 uM
[3] = 24 h, 1 µM, compound concentration 1 uM
[4] = 24 h, 10 µM, compound concentration 10 uM
[5] = 48 h, 1 µM, compound concentration 1 uM
[6] = 48 h, 10 µM, compound concentration 10 uM

## CCc1ncnc(N2CCN(C(C)=O)CC2)c1C#Cc1ccc(N)nc1.Cl.Cl
Fibroblast; [1]
  Population Apoptotic (%): 39% and 41%
  Population Fragmented Nuclei (%): 26% and 16%
  Population Healthy Nuclei (%): 48% and 55%
  Population Hoechst High Intensity Objects (%): 0%
  Population Membrane Permeable-Phenotype (%): 8% and 9%
  Population Mitochondria Different-Phenotype (%): 1% and 2%
  Population Mitotic Cells (%): 60% and 58%
  Population Normal (%): 99%
  Population Pyknosed Nuclei (%): 24% and 28%
  Population Tubulin-Different-Phenotype (%): 20% and 15%
  Total Cell Count: 278 and 215
Fibroblast; [2]
  Population Apoptotic (%): 47%
  Population Fragmented Nuclei (%): 19% and 25%
  Population Healthy Nuclei (%): 53% and 54%
  Population Hoechst High Intensity Objects (%): 0%
  Population Membrane Permeable-Phenotype (%): 4% and 8%
  Population Mitochondria Different-Phenotype (%): 4% and 0%
  Population Mitotic Cells (%): 52%
  Population Normal (%): 100%
  Population Pyknosed Nuclei (%): 26% and 19%
  Population Tubulin-Different-Phenotype (%): 41% and 42%
  Total Cell Count: 180 and 245
Fibroblast; [3]
  Population Apoptotic (%): 53% and 46%
  Population Fragmented Nuclei (%): 28% and 10%
  Population Healthy Nuclei (%): 46% and 64%
  Population Hoechst High Intensity Objects (%): 1% and 0%
  Population Membrane Permeable-Phenotype (%): 12% and 4%
  Population Mitochondria Different-Phenotype (%): 0% and 1%
  Population Mitotic Cells (%): 46% and 53%
  Population Normal (%): 98% and 99%
  Population Pyknosed Nuclei (%): 25% and 24%
  Population Tubulin-Different-Phenotype (%): 12% and 9%
  Total Cell Count: 259 and 210
Fibroblast; [4]
  Population Apoptotic (%): 65% and 63%
  Population Fragmented Nuclei (%): 18% and 31%
  Population Healthy Nuclei (%): 51% and 55%
  Population Hoechst High Intensity Objects (%): 0%
  Population Membrane Permeable-Phenotype (%): 4% and 6%
  Population Mitochondria Different-Phenotype (%): 5% and 0%
  Population Mitotic Cells (%): 34% and 36%
  Population Normal (%): 100% and 99%
  Population Pyknosed Nuclei (%): 29% and 12%
  Population Tubulin-Different-Phenotype (%): 37% and 27%
  Total Cell Count: 176 and 264
Fibroblast; [5]
  Population Apoptotic (%): 48% and 54%
  Population Fragmented Nuclei (%): 28% and 14%
  Population Healthy Nuclei (%): 58% and 75%
  Population Hoechst High Intensity Objects (%): 1% and 0%
  Population Membrane Permeable-Phenotype (%): 5% and 6%
  Population Mitochondria Different-Phenotype (%): 0%
  Population Mitotic Cells (%): 51% and 45%
  Population Normal (%): 98% and 99%
  Population Pyknosed Nuclei (%): 12% and 10%
  Population Tubulin-Different-Phenotype (%): 10% and 7%
  Total Cell Count: 259 and 219
Fibroblast; [6]
  Population Apoptotic (%): 62% and 68%
  Population Fragmented Nuclei (%): 13% and 21%
  Population Healthy Nuclei (%): 63% and 67%
  Population Hoechst High Intensity Objects (%): 0%
  Population Membrane Permeable-Phenotype (%): 5% and 1%
  Population Mitochondria Different-Phenotype (%): 8% and 0%
  Population Mitotic Cells (%): 37% and 32%
  Population Normal (%): 100%
  Population Pyknosed Nuclei (%): 22% and 10%
  Population Tubulin-Different-Phenotype (%): 36% and 25%
  Total Cell Count: 163 and 231
HEK-293T; [1]
  Population Apoptotic (%): 62% and 67%
  Population Fragmented Nuclei (%): 5% and 4%
  Population Healthy Nuclei (%): 80% and 82%
  Population Hoechst High Intensity Objects (%): 12% and 10%
  Population Membrane Permeable-Phenotype (%): 2% and 0%
  Population Mitochondria Different-Phenotype (%): 40% and 39%
  Population Mitotic Cells (%): 37% and 32%
  Population Normal (%): 87% and 89%
  Population Pyknosed Nuclei (%): 13% and 12%
  Population Tubulin-Different-Phenotype (%): 62% and 57%
  Total Cell Count: 352 and 438
HEK-293T; [2]
  Population Apoptotic (%): 79% and 66%
  Population Fragmented Nuclei (%): 5% and 4%
  Population Healthy Nuclei (%): 77%
  Population Hoechst High Intensity Objects (%): 15% and 9%
  Population Membrane Permeable-Phenotype (%): 0% and 1%
  Population Mitochondria Different-Phenotype (%): 60% and 59%
  Population Mitotic Cells (%): 20% and 33%
  Population Normal (%): 84% and 90%
  Population Pyknosed Nuclei (%): 16% and 17%
  Population Tubulin-Different-Phenotype (%): 80% and 76%
  Total Cell Count: 304 and 297
HEK-293T; [3]
  Population Apoptotic (%): 66% and 56%
  Population Fragmented Nuclei (%): 8% and 11%
  Population Healthy Nuclei (%): 78% and 74%
  Population Hoechst High Intensity Objects (%): 15% and 23%
  Population Membrane Permeable-Phenotype (%): 1%
  Population Mitochondria Different-Phenotype (%): 41% and 42%
  Population Mitotic Cells (%): 33% and 43%
